Experiments:
CYP2C9 = CYP2C9 (Homo sapiens, UniProt P11712); assay: Inhibition of human liver microsome CYP2C9 at 0.10 to 50 uM preincubated with NADPH for 0.5 hrs followed by substrate addition by LC-MS/MS method relative to control; assay type: ADME; conditions: liver microsomes, dose 0.1-50 µM
CYP2C8 = CYP2C8 (Homo sapiens, UniProt P10632); assay: Ratio of IC50 for human liver microsome CYP2C8 in absence of NADPH to IC50 for human liver microsome CYP2C8 in presence of NADPH; conditions: liver microsomes, read-out: Ratio IC50
CYP2B6 = CYP2B6 (Homo sapiens, UniProt P20813); assay: Ratio of IC50 for human liver microsome CYP2B6 in absence of NADPH to IC50 for human liver microsome CYP2B6 in presence of NADPH; conditions: liver microsomes, read-out: Ratio IC50
CYP3A4 = CYP3A4 (Homo sapiens, UniProt P08684); assay: Ratio of IC50 for human liver microsome CYP3A4 using midazolam as substrate in absence of NADPH to IC50 for human liver microsome CYP3A4 using midazolam as substrate in presence of NADPH; conditions: liver microsomes, probe midazolam, read-out: Ratio IC50
Summary of the method: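 Human liver microsomes preincubated 0.5 h with 0.10−50 μM compound, with or without NADPH, then CYP-specific probe substrates added (CYP3A4 with midazolam 1′-hydroxylation and with testosterone 6β-hydroxylation). Metabolites quantified by LC−MS/MS; % activity remaining computed against no-compound control. IC50 fitted by Probit model; ratio = IC50(−NADPH)/IC50(+NADPH).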

[1] = target: T1, Potassium voltage-gated channel subfamily KQT member 1 (Homo sapiens, UniProt P51787); assay: Agonist activity at human KCNQ1 channel expressed in CHO cells assessed as amplitude change of outward current at 0.1 uM by patch clamp method; assay type: cell-based
T1 sequence (P51787 whole entry): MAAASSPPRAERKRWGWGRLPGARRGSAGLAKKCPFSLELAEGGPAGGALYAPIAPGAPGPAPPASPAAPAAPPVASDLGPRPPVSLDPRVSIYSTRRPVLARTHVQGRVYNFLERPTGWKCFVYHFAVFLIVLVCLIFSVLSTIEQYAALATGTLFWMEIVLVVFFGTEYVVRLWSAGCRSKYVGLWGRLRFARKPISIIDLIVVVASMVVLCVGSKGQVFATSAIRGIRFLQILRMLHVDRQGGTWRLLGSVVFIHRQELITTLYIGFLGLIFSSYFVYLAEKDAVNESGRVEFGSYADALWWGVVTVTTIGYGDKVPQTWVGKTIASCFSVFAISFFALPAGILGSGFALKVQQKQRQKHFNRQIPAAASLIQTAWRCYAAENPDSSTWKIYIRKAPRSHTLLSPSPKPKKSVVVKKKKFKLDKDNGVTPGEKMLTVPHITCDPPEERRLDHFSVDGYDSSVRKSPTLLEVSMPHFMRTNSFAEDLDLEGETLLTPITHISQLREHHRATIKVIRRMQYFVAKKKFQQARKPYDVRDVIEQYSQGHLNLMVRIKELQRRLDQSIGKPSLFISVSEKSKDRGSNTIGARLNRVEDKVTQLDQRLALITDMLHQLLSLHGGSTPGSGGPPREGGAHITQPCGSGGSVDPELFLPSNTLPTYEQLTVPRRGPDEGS
Summary of the method: (§1)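 Whole-cell patch clamp at room temperature on CHO cells (DMEM/F12, 10% FBS) transiently co-transfected with EGFP and hKCNQ1, rKCNQ2, rKCNQ3 A278T, hKCNQ4 or hKCNQ5; KCNQ2/3 at 1:1 cDNA ratio. Pipette solution 145 mM KCl, 5 mM MgATP, pH 7.3; bath 140 mM NaCl, 5 mM KCl, pH 7.4, under perfusion. V1/2 from Boltzmann fits; I/I0 is current amplitude with versus without compound; n = 4−6.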

[2] = AUC(0 to t) in Sprague-Dawley rat at 2 mg/kg, po measured upto 24 hrs by LC-MS/MS method; assay type: ADME, organism-based; parameters: dose 2 mg/kg, time < 24 hrs, route po; conditions: in vivo
Summary of the method: (§2)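 Male SD rats (180−220 g) dosed orally at 2, 6 or 20 mg/kg in escalating fashion, handled as in the mouse study: 12 h fast, acetonitrile extraction of plasma, LC−MS/MS quantification. AUC0−t by trapezoidal method to the last measurable concentration.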

Mus musculus = assay: Anticonvulsant activity in MES induced Kunming mouse model of seizure at 3 mg/kg, po after 1 hr; assay type: functional
Summary of the method: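 MES test in male KM mice. Compounds freshly suspended in 0.5% CMC-Na and given by gavage at 20 mL/kg; 160 V stimulus through ear clips. Protection scored as absence of hindlimb tonic extension; time course at 0.25, 0.5, 1 and 2 h, otherwise tested at 1 h. ED50 from dose−response by nonlinear regression; Fisher's exact test versus vehicle.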

[3] = AUC(0 to t) in Sprague-Dawley rat at 6 mg/kg, po measured upto 24 hrs by LC-MS/MS method; assay type: ADME, organism-based; parameters: dose 6 mg/kg, time < 24 hrs, route po; conditions: in vivo; summary of the method: as §2
[4] = Metabolic stability in dog liver microsomes assessed as intrinsic clearance; assay type: ADME, Canis lupus familiaris, Microsome; conditions: read-out: CLH
[5] = target: Potassium voltage-gated channel subfamily KQT member 5 (Homo sapiens) (UniProt Q9NR82); assay: Agonist activity at human KCNQ5 channel expressed in CHO cells assessed as shift of half voltage of maximal activation at 0.1 uM by patch clamp method; assay type: cell-based; conditions: filed as agonist; summary of the method: as §1
[6] = Tmax in Kunming mouse brain at 5 mg/kg, po measured upto 24 hrs by LC-MS/MS method; assay type: ADME, organism-based
Summary of the method: (§3)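 Male KM mice (18–24 g), fasted 12 h before and 2 h after dosing, n = 3 per time point. Oral dose in 5% DMSO/5% Tween 80/90% saline; i.v. dose is that formulation diluted in saline with 1% Tween 80. Blood sampled 0.25–24 h after oral dosing, 0.083–24 h after i.v.; whole brain taken after oral dosing. Acetonitrile extraction with internal standard, LC-MS/MS.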

[7] = AUC(0 to t) in Sprague-Dawley rat blood at 6 mg/kg, po measured upto 24 hrs by LC-MS/MS method; assay type: ADME, organism-based; parameters: time < 24 hrs, dose 6 mg/kg, route po
Summary of the method: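 Separate experiment in male SD rats given 6 mg/kg orally; blood and brain concentrations measured concurrently. Samples extracted with acetonitrile (brain homogenized in 10 volumes acetonitrile and sonicated) and analysed by LC−MS/MS; AUC0−t by trapezoidal method.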

[8] = Volume of distribution at steady state in Kunming mouse plasma at 2 mg/kg, iv measured upto 24 hrs by LC-MS/MS method; assay type: ADME, organism-based; conditions: in vivo; summary of the method: as §3
[9] = Ratio of AUC(0 to t) in Sprague-Dawley rat brain to plasma at 6 mg/kg, po measured upto 24 hrs by LC-MS/MS method; assay type: ADME, organism-based; conditions: brain and plasma
Summary of the method: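 Male SD rats (180−220 g) given single oral doses of 2, 6 and 20 mg/kg; handled as in the mouse PK study (fasted 12 h before and 2 h after dosing, 5% DMSO/5% Tween 80/90% saline formulation). In a separate 6 mg/kg p.o. set, blood and brain were sampled together. Plasma and brain levels by LC−MS/MS.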

Sequence of CYP2C9 (P11712 whole entry): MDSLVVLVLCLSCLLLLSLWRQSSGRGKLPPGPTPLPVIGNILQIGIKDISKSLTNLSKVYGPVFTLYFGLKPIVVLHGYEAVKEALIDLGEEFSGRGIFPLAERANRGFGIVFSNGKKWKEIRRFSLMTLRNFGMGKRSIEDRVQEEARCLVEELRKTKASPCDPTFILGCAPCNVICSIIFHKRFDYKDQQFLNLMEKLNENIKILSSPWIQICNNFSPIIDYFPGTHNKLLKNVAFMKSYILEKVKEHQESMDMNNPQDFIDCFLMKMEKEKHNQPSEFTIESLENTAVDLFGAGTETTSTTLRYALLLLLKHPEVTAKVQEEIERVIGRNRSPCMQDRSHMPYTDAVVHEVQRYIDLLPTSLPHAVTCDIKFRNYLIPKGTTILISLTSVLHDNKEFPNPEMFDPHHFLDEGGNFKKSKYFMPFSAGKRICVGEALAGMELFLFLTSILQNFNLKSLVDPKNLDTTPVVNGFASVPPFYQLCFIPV
Sequence of CYP3A4 (P08684 whole entry): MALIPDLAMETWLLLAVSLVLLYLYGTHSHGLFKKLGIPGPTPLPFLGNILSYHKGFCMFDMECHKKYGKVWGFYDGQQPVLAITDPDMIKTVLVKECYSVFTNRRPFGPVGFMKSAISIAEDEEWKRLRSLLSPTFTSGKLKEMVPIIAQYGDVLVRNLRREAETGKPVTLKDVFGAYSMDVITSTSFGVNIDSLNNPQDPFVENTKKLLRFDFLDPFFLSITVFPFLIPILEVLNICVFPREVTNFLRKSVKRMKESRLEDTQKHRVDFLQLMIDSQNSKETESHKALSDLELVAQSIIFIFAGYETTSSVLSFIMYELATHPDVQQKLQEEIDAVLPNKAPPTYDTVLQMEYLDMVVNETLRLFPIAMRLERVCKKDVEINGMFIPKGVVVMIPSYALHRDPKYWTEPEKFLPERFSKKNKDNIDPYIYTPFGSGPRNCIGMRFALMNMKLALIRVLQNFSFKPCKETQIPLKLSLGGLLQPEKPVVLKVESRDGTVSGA
Sequence of CYP2B6 (P20813 whole entry): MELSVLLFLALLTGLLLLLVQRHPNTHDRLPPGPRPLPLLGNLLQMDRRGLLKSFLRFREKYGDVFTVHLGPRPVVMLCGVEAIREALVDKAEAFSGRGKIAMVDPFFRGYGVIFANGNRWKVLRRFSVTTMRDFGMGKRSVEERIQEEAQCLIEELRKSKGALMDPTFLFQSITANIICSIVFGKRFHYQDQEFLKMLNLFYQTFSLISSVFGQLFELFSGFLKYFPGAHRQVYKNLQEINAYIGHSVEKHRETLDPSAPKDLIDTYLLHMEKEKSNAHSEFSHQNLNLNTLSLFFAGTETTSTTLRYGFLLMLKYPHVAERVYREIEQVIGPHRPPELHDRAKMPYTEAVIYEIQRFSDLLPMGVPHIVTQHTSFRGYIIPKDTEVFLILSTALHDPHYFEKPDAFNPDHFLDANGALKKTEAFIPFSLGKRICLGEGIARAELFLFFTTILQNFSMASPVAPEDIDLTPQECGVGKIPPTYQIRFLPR
Sequence of CYP2C8 (P10632 whole entry): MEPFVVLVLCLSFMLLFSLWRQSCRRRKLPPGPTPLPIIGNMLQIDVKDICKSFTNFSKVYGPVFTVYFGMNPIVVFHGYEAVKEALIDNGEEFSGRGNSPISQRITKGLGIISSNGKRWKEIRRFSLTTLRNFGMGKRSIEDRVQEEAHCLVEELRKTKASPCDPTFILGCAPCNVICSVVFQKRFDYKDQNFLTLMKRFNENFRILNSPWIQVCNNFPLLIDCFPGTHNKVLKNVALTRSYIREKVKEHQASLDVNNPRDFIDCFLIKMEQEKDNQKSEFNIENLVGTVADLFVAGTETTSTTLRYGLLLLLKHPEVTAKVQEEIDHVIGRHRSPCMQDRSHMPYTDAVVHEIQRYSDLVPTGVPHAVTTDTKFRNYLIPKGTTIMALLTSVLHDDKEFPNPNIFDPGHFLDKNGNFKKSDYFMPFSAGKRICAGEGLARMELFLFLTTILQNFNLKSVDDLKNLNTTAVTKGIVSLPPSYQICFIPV
Sequence of Potassium voltage-gated channel subfamily KQT member 5 (Homo sapiens) (Q9NR82 whole entry): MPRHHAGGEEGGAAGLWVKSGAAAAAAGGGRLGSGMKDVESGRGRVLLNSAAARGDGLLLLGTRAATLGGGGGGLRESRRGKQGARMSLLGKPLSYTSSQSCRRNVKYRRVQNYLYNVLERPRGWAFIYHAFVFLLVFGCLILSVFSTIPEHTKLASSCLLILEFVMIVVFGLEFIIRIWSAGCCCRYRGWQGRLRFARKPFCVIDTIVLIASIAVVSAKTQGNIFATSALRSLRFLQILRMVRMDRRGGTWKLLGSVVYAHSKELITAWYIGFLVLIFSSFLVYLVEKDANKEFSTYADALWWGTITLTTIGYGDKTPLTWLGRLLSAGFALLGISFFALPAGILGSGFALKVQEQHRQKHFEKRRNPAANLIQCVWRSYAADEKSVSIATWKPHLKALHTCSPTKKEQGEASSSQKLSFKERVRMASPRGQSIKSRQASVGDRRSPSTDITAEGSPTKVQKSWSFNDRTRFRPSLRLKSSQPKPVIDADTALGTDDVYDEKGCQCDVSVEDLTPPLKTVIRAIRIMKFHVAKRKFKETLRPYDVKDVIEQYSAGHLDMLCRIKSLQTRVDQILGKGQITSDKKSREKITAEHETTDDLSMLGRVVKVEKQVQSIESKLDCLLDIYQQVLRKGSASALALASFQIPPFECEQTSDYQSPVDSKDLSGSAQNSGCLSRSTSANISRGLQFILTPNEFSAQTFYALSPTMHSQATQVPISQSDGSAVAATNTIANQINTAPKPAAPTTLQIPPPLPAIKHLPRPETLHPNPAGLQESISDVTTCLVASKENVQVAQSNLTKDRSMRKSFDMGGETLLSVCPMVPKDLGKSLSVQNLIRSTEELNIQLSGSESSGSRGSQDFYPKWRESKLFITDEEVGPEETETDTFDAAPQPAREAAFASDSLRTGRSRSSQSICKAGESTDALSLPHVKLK

With `C#CCN(Cc1ccc(F)cc1)c1cc(C)c(NC(=O)OC)c(C)c1` as the molecule, how does the inhibition at 0.5 h, up to 50 µM (CYP2C9) read?
Its inhibition at 0.5 h, up to 50 µM is < 25%.

What about the IC50 shift (CYP2C8) of the same molecule?
The IC50 shift was > 1.5.

What about the IC50 shift (CYP2B6) of the same molecule?
Its IC50 shift is > 1.5.

And the IC50 shift (CYP3A4)?
Its IC50 shift is < 1.5.

And the Activity [1]?
Its Activity is 0.99.

What about the AUC(0-t) at 24 h [2] of the same molecule?
Its AUC(0-t) at 24 h is 247 ng·h/mL.

And the Activity (Mus musculus)?
The Activity was 62.5%.

What about the AUC(0-t) at 24 h [3] of the same molecule?
The AUC(0-t) at 24 h was 1130 ng·h/mL.

What about the CLint scaled [4] of the same molecule?
The CLint scaled was 97.2 mL/min/kg.

And the Activity [5]?
The Activity was -9.03 mV.

And the Tmax [6]?
The Tmax was 15 min.

What about the AUC(0-t) at 24 h [7] of the same molecule?
Its AUC(0-t) at 24 h is 533 ng·h/mL.

And the Vdss [8]?
The Vdss was 2.89 L/kg.

What about the Kp at 24 h [9] of the same molecule?
The Kp at 24 h was 2.86.
